Data set [1] is described as follows: Stability in pH 5.0 0.3 M acetate buffer assessed as time duration in which 90% produg stability at 1 mg by HPLC method. Format: physicochemical. To be noted: in vitro. The gist of the method:
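Roughly 1 mg prodrug was added to 10 mL of 0.3 M acetate buffer, pH 5.0, thermostated at 32 °C, then vortexed 1 min and filtered through 0.45 μm nylon. Degradation was followed over time by C-8 reversed-phase HPLC with UV at 215 or 278 nm, mobile phase 70:30 ACN:aqueous TFA/octane sulfonate, pH 3.0. t90 is the time to 10% loss; runs in duplicate.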

Data set [2] in a line: Half life in pH 7.4 25 mM HEPES buffered Hank's balanced salt solution at assessed as prodrug hydrolysis 1 mg by HPLC method. Format: physicochemical. To be noted: buffer. The gist of the method: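 About 1 mg prodrug went into 10 mL of 25 mM HEPES-buffered Hanks' balanced salt solution, pH 7.4, held at 37 °C. The mixture was vortexed 1 min and filtered through 0.45 μm nylon. Samples were run by reversed-phase C-8 HPLC with UV at 215 or 278 nm, mobile phase 70:30 ACN:aqueous 0.1% TFA/0.065% octane sulfonate, pH 3.0. Half-life was read from pseudo-first-order hydrolysis; duplicate runs.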

Data set [3] is described as follows: Solubility in pH 7.4 25 mM HEPES buffered Hank's balanced salt solution by HPLC method. In kind it is physicochemical. To be noted: buffer.
The next data set relates to Plasma. Description: Half life in 50% human plasma in presence of 50% PBS buffer assessed prodrug hydrolysis by HPLC method. In kind it is ADME, cell-free. In short, it runs like this: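 Each prodrug was made up as a DMSO stock, and 40.0 μL was added to 760.0 μL of 50% human plasma in 50% PBS (pH 7.4), pre-warmed to 37 °C. Aliquots taken at set times got salicylamide internal standard, were vortexed, centrifuged, dried under N2, and taken up in methanol/0.04% HFBA. Analysis used gradient HPLC on a phenyl column against an eight-point calibration. Kapp came from log(AUC prodrug/AUC IS) versus time; n=3, mean ± SD.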

The structures appear in SMILES notation.

For the compound `O=C(O[C@@H]1CC[C@@]2(O)[C@H]3Cc4ccc(O)c5c4[C@@]2(CCN3CC2CC2)[C@H]1O5)[C@@H]1CCCN1`, in data set [1], the Time was found to be 0.217 days.
For `C[C@H](N)C(=O)O[C@@H]1CC[C@@]2(O)[C@H]3Cc4ccc(O)c5c4[C@@]2(CCN3CC2CC2)[C@H]1O5`, in data set [1], the Time came to 0.412 days.
As to `CC(C)C[C@H](N)C(=O)O[C@@H]1CC[C@@]2(O)[C@H]3Cc4ccc(O)c5c4[C@@]2(CCN3CC2CC2)[C@H]1O5`, the Time in data set [1] was 0.9 days.
Consider `NCCC(=O)O[C@@H]1CC[C@@]2(O)[C@H]3Cc4ccc(O)c5c4[C@@]2(CCN3CC2CC2)[C@H]1O5`, for which the t1/2 in data set [2] came out at 12 h. In addition, in data set [1], the Time was 5.6 days.
As to `CCC(C)[C@H](N)C(=O)O[C@@H]1CC[C@@]2(O)[C@H]3Cc4ccc(O)c5c4[C@@]2(CCN3CC2CC2)[C@H]1O5` (some centres not stated), the solubility entry in data set [3] is reported as “Insoluble”. Moreover, the t1/2 in data set [2] came to 22 h; in the data set on Plasma it was 31.2 h. Moreover, the Time in data set [1] amounted to 14 days.
For the compound `CC(C)[C@H](N)C(=O)O[C@@H]1CC[C@@]2(O)[C@H]3Cc4ccc(O)c5c4[C@@]2(CCN3CC2CC2)[C@H]1O5`, the t1/2 in data set [2] was 11.5 h; in the data set with Plasma, 18.2 h. The Time in data set [1] came to 5.2 days.

The record behind these values is ChEMBL document CHEMBL3351845, “Synthesis and in vitro stability of amino acid prodrugs of 6-β-naltrexol for microneedle-enhanced transdermal delivery” (Bioorg Med Chem Lett, 2014).
